Data taken from ChEMBL document CHEMBL4706772, “Structure-Based Design of A-1293102, a Potent and Selective BCL-X Inhibitor” (ACS Med Chem Lett, 2021).

Key:
RS4-11 = assay: Cytotoxicity against human RS4-11 cells assessed as reduction in cell viability measured after 48 hrs by celltiter-glo assay; format: functional, cell-based; details: RS4-11, 48 h
Bcl-2-like protein 1 [1] = target: T1, Bcl-2-like protein 1 (Homo sapiens, UniProt Q07817); assay: Binding affinity to N-terminal GST-tagged BCL-XL (unknown origin) assessed as residence half-life by SPR analysis
[2] = target: Induced myeloid leukemia cell differentiation protein Mcl-1 (Homo sapiens, UniProt Q07820); assay: Inhibition of F-Bak binding to GST-tagged MCL1 (unknown origin) measured after 1 hr by TR-FRET assay
Bcl-2-like protein 1 [3] = target: T1, Bcl-2-like protein 1; assay: Binding affinity to N-terminal GST-tagged BCL-XL (unknown origin) assessed as equilibrium dissociation constant by SPR analysis
Bcl-2-like protein 1 [4] = target: T1, Bcl-2-like protein 1; assay: Inhibition of F-Bak binding to GST-tagged BCL-XL (unknown origin) measured after 1 hr by TR-FRET assay
Homo sapiens = organism: Homo sapiens; assay: Selectivity ratio of Ki for inhibition of F-Bak binding to GST-tagged BCL2 (unknown origin) to Ki for inhibition of F-Bak binding to GST-tagged BCL-XL (unknown origin)
MOLT-4 [5] = assay: Cytotoxicity against human MOLT-4 cells assessed as reduction in cell viability measured after 48 hrs by celltiter-glo assay; format: functional, cell-based; details: MOLT-4, 48 h
Bcl-2-like protein 1 [6] = target: T1, Bcl-2-like protein 1; assay: Binding affinity to N-terminal GST-tagged BCL-XL (unknown origin) assessed as association rate constant by SPR analysis
Bcl-2-like protein 1 [7] = target: T1, Bcl-2-like protein 1; assay: Binding affinity to N-terminal GST-tagged BCL-XL (unknown origin) assessed as dissociation rate constant by SPR analysis
[8] = target: Apoptosis regulator Bcl-2 (Homo sapiens, UniProt P10415); assay: Inhibition of F-Bak binding to GST-tagged BCL2 (unknown origin) measured after 1 hr by TR-FRET assay
MOLT-4 [9] = assay: Induction of mitochondrial membrane depolarization in human MOLT-4 cells measured after 24 hrs; format: functional, cell-based
MOLT-4 [10] = assay: Induction of apoptosis in human MOLT-4 cells assessed as externalization of phosphatidylserine measured after 24 hrs by annexin-V staining based flow cytometry; format: functional, cell-based
Outline: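 Phosphatidylserine exposure in MOLT-4 cells was scored by annexin V binding after 24 h exposure to increasing inhibitor concentrations. Results are expressed as percent annexin V-positive cells.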

MOLT-4 [11] = assay: Induction of apoptosis in human MOLT-4 cells assessed as activation of caspase-3/7 measured after 24 hrs by caspase-3/7 fluorescence assay; format: functional, cell-based
Outline: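 MOLT-4 cells incubated 24 h with a rising concentration series of inhibitor. Read-out was caspase-3 and caspase-7 activation, reported as percentage of caspase-3/-7-positive cells.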

T1 sequence (Q07817 whole entry): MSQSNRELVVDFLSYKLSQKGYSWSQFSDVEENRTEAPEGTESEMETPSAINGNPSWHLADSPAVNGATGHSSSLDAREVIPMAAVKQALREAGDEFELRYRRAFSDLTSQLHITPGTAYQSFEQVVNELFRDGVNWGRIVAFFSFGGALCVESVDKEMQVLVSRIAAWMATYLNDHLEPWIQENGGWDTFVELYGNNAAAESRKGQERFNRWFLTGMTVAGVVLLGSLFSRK
Induced myeloid leukemia cell differentiation protein Mcl-1, sequence (Q07820 whole entry): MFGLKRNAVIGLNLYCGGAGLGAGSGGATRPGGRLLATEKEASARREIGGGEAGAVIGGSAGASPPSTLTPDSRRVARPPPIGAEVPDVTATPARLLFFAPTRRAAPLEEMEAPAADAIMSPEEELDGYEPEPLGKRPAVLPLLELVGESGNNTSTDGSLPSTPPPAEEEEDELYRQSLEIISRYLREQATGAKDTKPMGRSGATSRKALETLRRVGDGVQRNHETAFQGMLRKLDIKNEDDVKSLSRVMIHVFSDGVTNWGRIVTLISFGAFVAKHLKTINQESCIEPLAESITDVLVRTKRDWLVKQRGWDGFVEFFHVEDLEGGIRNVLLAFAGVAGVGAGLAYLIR
Apoptosis regulator Bcl-2, sequence (P10415 whole entry): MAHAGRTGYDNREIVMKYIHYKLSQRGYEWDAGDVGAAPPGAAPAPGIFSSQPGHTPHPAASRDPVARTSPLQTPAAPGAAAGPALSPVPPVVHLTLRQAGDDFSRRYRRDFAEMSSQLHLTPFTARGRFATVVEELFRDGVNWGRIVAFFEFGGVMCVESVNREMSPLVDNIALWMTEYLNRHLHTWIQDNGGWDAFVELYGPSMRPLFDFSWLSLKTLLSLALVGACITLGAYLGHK

Row | T1/2 (Bcl-2-like protein 1 [1]) | Ki [2] | Kd (Bcl-2-like protein 1 [3]) | Ki (Bcl-2-like protein 1 [4]) | Ratio Ki (Homo sapiens) | K (Bcl-2-like protein 1 [6]) | K (Bcl-2-like protein 1 [7]) | Ki [8] | SMILES | EC50 (RS4-11) | EC50 (MOLT-4 [5]) | Activity (MOLT-4 [9]) | Activity (MOLT-4 [10]) | Activity (MOLT-4 [11])
1 | 1 min | > 1.56 µM | 0.0005 µM | 0.00014 µM | > 220 | 2.18 10^7/M/s | 0.0109 s⁻¹ |  | CN(C)CC[C@H](CSc1ccccc1)Nc1ccc(S(=O)(=O)NC(=O)c2csc(N3CCc4cccc(C(=O)Nc5nc6ccccc6s5)c4C3)n2)cc1[N+](=O)[O-] | > 5 µM | > 5 µM |  |  | 
2 | 49 min | > 3.9 µM | 0.0004 µM | 0.00043 µM | > 220 | 5.88 10^5/M/s | 0.000234 s⁻¹ | 0.193 µM | O=C(NS(=O)(=O)c1ccc(N[C@H](CCN2CCOCC2)CSc2ccccc2)c(S(=O)(=O)C(F)(F)F)c1)c1csc(N2CCc3cccc(C(=O)Nc4nc5ccccc5s4)c3C2)n1 | > 5 µM | 0.08 µM | Dose-dependent effect | Dose-dependent effect | Dose-dependent effect
